Publication PMC3589724 (Scientific Reports, 2013)
Where two headings read alike, the source gives them in different places.

Columns and labels:
[1] = tested on: CaM; conditions: in vivo CaM binding, cited from earlier work
[2] = tested on: Ca^2+/CaM; experiment: ITC binding to Ca^2+/CaM; conditions: buffer B (20 mM HEPES pH 8.0, 100 mM NaCl, 10 mM CaCl2), 24°C, single-site fitting model
How it was run: (§1)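 CaM (His6-tagged, E. coli-expressed; mutants made by inverse PCR) is injected into full-length wild-type or point-mutant Nm/Ng, or into synthetic IQ peptides (Nm 34–57, Ng 27–50). Apo and mutant CaM are in buffer A; Ca2+/CaM is in buffer B. Samples are degassed. VP-ITC or iTC200, 24°C, 10 (or 2) μl injections at 5 (or 2) min intervals. Buffer-titration dilution heats are subtracted, and a single-site fit gives Ka.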

[3] = tested on: apoCaM; experiment: ITC binding to apo CaM; conditions: for Association constant Ka: apoCaM, buffer A (20 mM Imidazole pH 8.0, 100 mM NaCl, 2 mM EGTA), 24°C, single-site fitting model
How it was run: as §1

[4] = tested on: CaMWT; experiment: ITC binding to wild-type CaM; conditions: point mutants of Nm/Ng
How it was run: as §1

[5] = tested on: synaptic transmission, CA1 hippocampal synapses; conditions: cited from earlier work
[6] = Ser36-phosphorylated; cited from earlier work
[7] = tested on: CaME85A/F142A; experiment: ITC binding to CaM double mutant E85A/F142A; conditions: buffer A (20 mM Imidazole pH 8.0, 100 mM NaCl, 2 mM EGTA), 24°C
How it was run: as §1

Association constant Ka [2]	Association constant Ka [3]	Substance	Ng-CaM binding [1]	also measured
–	–	Arg38Gln (R38Q): Ng point mutant Arg38Gln (literature)	reduce Ng-CaM binding	Ng-CaM binding ([1]; listed as Arg38Gln): reduce the binding strength
–	–	Ile33Gln (I33Q): Ng point mutant Ile33Gln (literature)	completely inhibits the binding	–
0.3 10^6 M^−1	2.3 10^6 M^−1	NgIQ: synthetic wild-type IQ motif peptide of Ng, aa27–50 (NAAAAKIQASFRGHMARKKIKSGE)	–	–
–	–	NgR38A: full-length Ng point mutant Arg38Ala; GFP-tagged in the electrophysiology experiments	–	binding to CaM (in words) [4]: completely abolish; binding to apo CaM (in words) ([3]; mutant Ng): does not bind to the apo CaM
1.6 10^6 M^−1	25 10^6 M^−1	NmIQ: synthetic wild-type IQ motif peptide of Nm, aa34–57	–	–
–	–	Ser36-phosphorylated Ng: Ng phosphorylated at Ser36 by PKC [reference compound]	–	synaptic strength ([5]; Ser36-phosphorylated): unable to enhance synaptic strength; binding to CaM and phosphatidic acid [6]: unable to bind CaM and phosphatidic acid
–	–	Ser36Asp (S36D): Ng point mutant Ser36Asp (literature)	reduce Ng-CaM binding	–
0.96 10^6 M^−1	23 10^6 M^−1	neurogranin [NgWT]	–	synaptic transmission / strength ([5]; overexpression, listed as wild-type Ng): potentiates synaptic transmission; synaptic strength ([5]; through interaction with CaM): enhances synaptic strength; affinity to apo CaM relative to Ca^2+/CaM ([3]; in words): higher affinity than that to Ca^2+/CaM
0.52 10^6 M^−1	7.9 10^6 M^−1	neuromodulin [NmWT]	–	Association constant Ka [7]: 0.46 10^6 M^−1
